# According to PMC4518544 (Journal of medicinal chemistry, 2015):
# “Also recorded” adds a separate entry of the source. Read-outs that look alike come from different tables or passages of the source.
# Key:
# Grp94 [1] = conditions: read-out: Kd for Grp94; cited from earlier work
# Grp94 [2] = biological target: T1, Grp94 (Canis lupus familiaris, UniProt P41148); assay: FP competition binding assay, Grp94; set-up: species or system Canine; conditions: for decrease in affinity for Grp94 of N3-substituted compounds: compared to the N9-series; for Hsp90α/Grp94: ratio of IC50 values, Table 4; for decrease in Grp94 activity on linker substitution: relative to S-linked 9g; for diminished potency for Grp94 on substitution of N3 with C: relative to 18a and 18c
# Hsp90α = Hsp90α (Homo sapiens, UniProt P07900); assay: FP competition binding assay, Hsp90α
# Hsp90β = Hsp90β (Homo sapiens, UniProt P08238); assay: FP competition binding assay, Hsp90β
# scanEDGE 97 kinase panel = assay: scanEDGE kinase competition binding panel; conditions: 10 μM
# Procedure, shortened: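 Competition binding panel. Kinase, biotinylated-ligand streptavidin beads and test compound (from 40× DMSO stocks) were incubated 1 h at room temperature in binding buffer with 6 mM DTT. Beads were washed and eluted 30 min with 0.5 μM free ligand. Eluted kinase was measured by qPCR.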
# TLR9 = TLR9 assay in transfected HEK 293T cells; format: cell-based; conditions: 24 h treatment
# Procedure, shortened: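 HEK 293T cells were transfected with HA-tagged human TLR9 and split onto chamber slides 24 h later, then treated 24 h at varying concentrations. Cells were fixed (4% paraformaldehyde, 20 min), permeabilized (0.1% Triton X-100, 10 min) and blocked (3% BSA, 30 min). Staining used anti-HA (1:250, 1 h) or normal rabbit IgG, then Cy3 anti-rabbit (1:400), with DAPI mounting. Confocal imaging; fluorescence intensity was normalized to cell number.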
# [3] = tested on: CpG induced TNF-α production; assay: TNFα ELISA, Raw264.7 cells stimulated with CpG; format: cell-based, mouse; conditions: 18 h treatment
# [4] = tested on: TNFα production in cells stimulated by LPS; assay: TNFα ELISA, Raw264.7 cells stimulated with LPS; format: cell-based, mouse; conditions: Hsp90-mediated effect
# [5] = tested on: IGF-II secretion by differentiated myoblasts; assay: C2C12 differentiation and IGF-II secretion assay; format: cell-based, mouse; conditions: 24 h treatment
# Procedure, shortened: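 C2C12 mouse myoblasts kept in DMEM with 10% FBS. Differentiation was induced by switching to DMEM with 2% horse serum (36–48 h). After the switch, cells were treated 24 h. Medium was incubated overnight at 4 °C in anti-IGF-II-coated ELISA wells, then detected with biotinylated anti-IGF-II, HRP-streptavidin and TMB. Read at 450 nm and quantified against a recombinant IGF-II standard curve.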
# HER2 = assay: Immunoblotting of HER2 in SKBr3 cells; format: cell-based
# Procedure, shortened: (§1)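 SKBr3 cells were treated 24 h with DMSO or test compound and lysed in RIPA buffer (pH 7.4) with protease inhibitors. Protein was measured by BCA, and 5–50 μg was run on SDS–PAGE and transferred to nitrocellulose. Blots were probed for HER2 (1:500), Hsp70 (1:2500), cleaved PARP (1:2500) and β-actin (1:3000), then HRP secondary, ECL and film, with densitometry. Triplicate experiments.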
# Hsp70 = assay: Immunoblotting of Hsp70 in SKBr3 cells; format: cell-based
# Procedure, shortened: as §1
# Aqueous solubility = format: physicochemical; conditions: water
# [6] = tested on: HER2-overexpressing SKBr3 cells; conditions: cited from earlier work
# cleaved PARP = assay: Immunoblotting of cleaved PARP in SKBr3 cells; format: cell-based; conditions: 100 μM
# Procedure, shortened: as §1
# SKBr3 cells = assay: CellTiter-Glo cell viability assay; format: cell-based; conditions: 100 μM, 72 h
# Procedure, shortened: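 SKBr3 cells were grown in McCoy's 5A with 10% FBS at 37 °C under CO2, then treated 72 h with vehicle or test compound in quadruplicate wells. Viable cells were measured by CellTiter-Glo ATP luminescence. Points are means, n = 4.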
# Grp94 [7] = biological target: T1, Grp94; conditions: cited from earlier work
# T1 sequence (P41148 22-804): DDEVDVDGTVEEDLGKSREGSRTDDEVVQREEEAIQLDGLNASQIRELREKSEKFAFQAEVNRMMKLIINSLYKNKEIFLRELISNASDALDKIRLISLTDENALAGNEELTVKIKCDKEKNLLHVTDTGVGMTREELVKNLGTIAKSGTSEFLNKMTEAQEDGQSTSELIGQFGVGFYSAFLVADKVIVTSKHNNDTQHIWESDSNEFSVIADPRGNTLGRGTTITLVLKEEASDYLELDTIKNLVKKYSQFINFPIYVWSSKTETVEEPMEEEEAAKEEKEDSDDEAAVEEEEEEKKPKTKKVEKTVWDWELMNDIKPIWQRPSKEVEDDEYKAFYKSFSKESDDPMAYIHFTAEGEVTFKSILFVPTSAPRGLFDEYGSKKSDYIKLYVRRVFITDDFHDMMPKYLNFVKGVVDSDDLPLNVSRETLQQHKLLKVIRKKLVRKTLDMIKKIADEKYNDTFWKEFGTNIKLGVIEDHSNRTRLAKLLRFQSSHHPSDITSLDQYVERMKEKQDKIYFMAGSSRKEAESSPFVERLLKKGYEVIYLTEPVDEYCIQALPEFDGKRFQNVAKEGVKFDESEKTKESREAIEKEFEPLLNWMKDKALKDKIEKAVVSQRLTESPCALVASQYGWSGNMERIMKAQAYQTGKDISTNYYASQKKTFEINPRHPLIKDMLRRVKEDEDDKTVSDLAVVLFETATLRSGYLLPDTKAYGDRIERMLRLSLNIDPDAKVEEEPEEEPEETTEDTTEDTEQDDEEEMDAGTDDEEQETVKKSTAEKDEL
# Sequence of Hsp90β (P08238 whole entry): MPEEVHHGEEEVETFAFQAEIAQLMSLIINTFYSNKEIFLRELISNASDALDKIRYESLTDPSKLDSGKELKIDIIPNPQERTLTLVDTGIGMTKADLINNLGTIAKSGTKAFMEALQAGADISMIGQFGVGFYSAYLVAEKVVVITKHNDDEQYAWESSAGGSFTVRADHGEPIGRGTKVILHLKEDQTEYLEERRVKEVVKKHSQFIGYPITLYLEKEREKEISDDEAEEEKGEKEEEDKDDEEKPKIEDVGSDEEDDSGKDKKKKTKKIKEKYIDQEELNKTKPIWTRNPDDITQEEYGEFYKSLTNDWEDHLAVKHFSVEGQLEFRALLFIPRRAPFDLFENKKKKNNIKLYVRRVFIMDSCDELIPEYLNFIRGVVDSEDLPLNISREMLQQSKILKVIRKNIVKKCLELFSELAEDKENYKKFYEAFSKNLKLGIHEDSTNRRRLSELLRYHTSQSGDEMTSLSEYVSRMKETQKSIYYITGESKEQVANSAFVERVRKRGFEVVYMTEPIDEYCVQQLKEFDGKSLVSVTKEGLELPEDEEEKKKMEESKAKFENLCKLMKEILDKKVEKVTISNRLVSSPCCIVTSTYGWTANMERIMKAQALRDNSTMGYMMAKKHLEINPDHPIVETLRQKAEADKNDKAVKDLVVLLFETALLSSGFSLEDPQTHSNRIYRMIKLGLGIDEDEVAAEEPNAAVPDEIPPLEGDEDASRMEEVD
molecule,measurement,setting,value
5′-N-ethylcarboxamidoadenosine [NECA],Kd,Grp94 [1],0.2 µM
"C#CCCCn1cnc(N)c2nc(Sc3ccccc3Cl)nc1-2 [9a′, 8-(2-Chlorophenylthio)-3-(pent-4-ynyl)-3H-purin-6-amine]",IC50,Grp94 [2],100 ± 10 µM
same,decrease in affinity for Grp94 of N3-substituted compounds,Grp94 [2],10–400 fold
"C#CCCCn1cnc(N)c2nc(Sc3ccccc3OC)nc1-2 [9b′, 8-(2-Methoxyphenylthio)-3-(pent-4-ynyl)-3H-purin-6-amine]",IC50,Grp94 [2],> 100 µM
"C#CCCCn1cnc(N)c2nc(Sc3ccccc3CO)nc1-2 [9c′, (2-(6-Amino-3-(pent-4-ynyl)-3H-purin-8-ylthio)phenyl)methanol]",IC50,Grp94 [2],> 100 µM
"C#CCCCn1cnc(N)c2nc(Sc3ccccc3OC(F)(F)F)nc1-2 [9d′, 3-(Pent-4-ynyl)-8-(2-(trifluoromethoxy)phenylthio)-3H-purin-6-amine]",IC50,Grp94 [2],> 100 µM
"C#CCCCn1cnc(N)c2nc(Sc3ccc(Cl)cc3Cl)nc1-2 [9g′, 8-(2,4-Dichlorophenylthio)-3-(pent-4-ynyl)-3H-purin-6-amine]",IC50,Grp94 [2],2.37 ± 0.79 µM
same,decrease in affinity for Grp94 of N3-substituted compounds,Grp94 [2],10–400 fold
same,Hsp90α/Grp94,Grp94 [2],>210 µM
"C#CCCCn1cnc(N)c2nc(Sc3ccc(OC)cc3OC)nc1-2 [9j′, 8-(2,4-Dimethoxyphenylthio)-3-(pent-4-ynyl)-3H-purin-6-amine]",IC50,Grp94 [2],> 100 µM
"C#CCCCn1cnc(N)c2nc(Sc3cc(Cl)ccc3Cl)nc1-2 [9k′, 8-(2,5-Dichlorophenylthio)-3-(pent-4-ynyl)-3H-purin-6-amine]",IC50,Grp94 [2],35.3 ± 5 µM
same,decrease in affinity for Grp94 of N3-substituted compounds,Grp94 [2],10–400 fold
"C#CCCCn1cnc(N)c2nc(Sc3cc(C)ccc3C)nc1-2 [9l′, 8-(2,5-Dimethylphenylthio)-3-(pent-4-ynyl)-3H-purin-6-amine]",IC50,Grp94 [2],> 100 µM
"C#CCCCn1cnc(N)c2nc(Sc3cc(C(F)(F)F)ccc3Cl)nc1-2 [9m′, 8-(2-Chloro-5-(trifluoromethyl)phenylthio)-3-(pent-4-ynyl)-3H-purin-6-amine]",IC50,Hsp90α,> 100 µM
same,IC50,Hsp90β,> 100 µM
same,IC50,Grp94 [2],> 100 µM
"C#CCCCn1cnc(N)c2nc(Sc3cc(Cl)cc(Cl)c3)nc1-2 [9n′, 8-(3,5-Dichlorophenylthio)-3-(pent-4-ynyl)-3H-purin-6-amine]",IC50,"Hsp90β; read-out: IC50 Hsp90β, FP competition, Cy3B-GM probe",> 100 µM
same,decrease in affinity for Grp94 of N3-substituted compounds,Grp94 [2],10–400 fold
same,IC50,"Grp94 [2]; read-out: IC50 Grp94, FP competition, Cy3B-GM probe",100 ± 8 µM
"C#CCCCn1cnc(N)c2nc(Sc3cc(C)cc(C)c3)nc1-2 [9q′, 8-(3,5-Dimethylphenylthio)-3-(pent-4-ynyl)-3H-purin-6-amine]",IC50,Grp94 [2],> 100 µM
"C#CCCCn1cnc(N)c2nc(Sc3cc(Cl)c(Cl)cc3Cl)nc1-2 [9v′, 3-(Pent-4-ynyl)-8-(2,4,5-trichlorophenylthio)-3H-purin-6-amine]",IC50,Grp94 [2],2.08 µM
same,decrease in affinity for Grp94 of N3-substituted compounds,Grp94 [2],10–400 fold
same,Hsp90α/Grp94,Grp94 [2],>48 µM
"C#CCCCn1cnc(N)c2nc(Sc3c(C)cc(C)cc3C)nc1-2 [9w′, 8-(Mesitylthio)-3-(pent-4-ynyl)-3H-purin-6-amine]",IC50,Grp94 [2],20 ± 5 µM
same,decrease in affinity for Grp94 of N3-substituted compounds,Grp94 [2],10–400 fold
same,Hsp90α/Grp94,Grp94 [2],>5 µM
"C#CCCCCn1c(Sc2cc(Cl)cc(Cl)c2)nc2c(N)ncnc21 [13b, 8-((3,5-Dichlorophenyl)thio)-9-(hex-5-yn-1-yl)-9H-purin-6-amine]",decrease in potency for Grp94,"Grp94 [2]; relative to 9n, chain length five to six carbons",approximately 3 fold
"C#CCCCn1c(S(=O)(=O)c2ccc(Cl)cc2Cl)nc2c(N)ncnc21 [14b, 8-((2,4-Dichlorophenyl)sulfonyl)-9-(pent-4-yn-1-yl)-9H-purin-6-amine]",decrease in Grp94 activity on linker substitution,Grp94 [2],~ 40 fold
"C#CCCCn1c(Oc2ccc(Cl)cc2Cl)nc2c(N)ncnc21 [14c, 8-(2,4-Dichlorophenoxy)-9-(pent-4-yn-1-yl)-9H-purin-6-amine]",decrease in Grp94 activity on linker substitution,Grp94 [2],4–6 fold
"C#CCCCn1c(Cc2ccc(Cl)cc2Cl)nc2c(N)ncnc21 [14d, 8-(2,4-Dichlorobenzyl)-9-(pent-4-yn-1-yl)-9H-purin-6-amine]",decrease in Grp94 activity on linker substitution,Grp94 [2],4–6 fold
"CC(C)NCCCn1c(Sc2cc(Cl)cc(Cl)c2)nc2c(N)ncnc21 [18c, 8-((3,5-Dichlorophenyl)thio)-9-(3-(isopropylamino)propyl)-9H-purin-6-amine]",selectivity for Grp94 over Hsp90α/β,Grp94 [2],> 100 fold
same,interaction with kinase panel,scanEDGE 97 kinase panel,inert
same,expression of TLR9 in the post-ER compartment,TLR9,dose-dependently inhibited
same,CpG induced TNF-α production,[3],dose-dependently inhibited
same,TNFα production in cells stimulated by LPS,[4],lack of activity
same,IGF-II secretion by differentiated myoblasts,[5],dose-dependently inhibited
same,steady-state levels of HER2 kinase,"HER2; HER2 overexpressing breast cancer cells, 24 h",reduced
same,Hsp70 induction,Hsp70; 24 h,no Hsp70 induction; also recorded: did not modulate
same,solubility,Aqueous solubility,> 10000 µg/mL
same,growth of SKBr3 cells,[6],growth impairment
"CC(C)NCCCn1cnc(N)c2nc(Sc3cc(Cl)cc(Cl)c3)nc1-2 [18c′, 8-((3,5-Dichlorophenyl)thio)-3-(3-(isopropylamino)propyl)-3H-purin-6-amine]",decrease in affinity for Grp94 of N3-substituted compounds,Grp94 [2],10–400 fold
same,Hsp90α/Grp94,Grp94 [2],>39 µM
"CC(C)NCCCn1c(Sc2ccc(Cl)cc2Cl)nc2c(N)nccc21 [18d, 2-((2,4-Dichlorophenyl)thio)-1-(3-(isopropylamino)propyl)-1H-imidazo[4,5-c]pyridin-4-amine]",diminished potency for Grp94 on substitution of N3 with C,Grp94 [2],5–8 fold
"CC(C)NCCCn1c(Sc2cc(Cl)cc(Cl)c2)nc2c(N)nccc21 [18e, 2-((3,5-Dichlorophenyl)thio)-1-(3-(isopropylamino)propyl)-1H-imidazo[4,5-c]pyridin-4-amine]",diminished potency for Grp94 on substitution of N3 with C,Grp94 [2],5–8 fold
CC(C)NCCCn1c(Sc2cc3c(cc2N(C)C)OCO3)nc2c(N)ncnc21 [18g],loss of affinity for Grp94 compared to PU-H71 (5),Grp94 [2],10 fold
same,lower affinity for Grp94 compared to Hsp90α,Grp94 [2],~ 3 fold
COC(=O)c1c(O)cc(O)c(Cl)c1CCc1nccn1Cc1ccccc1 [compound 3],HER2 level,"HER2; SKBr3 cells, 100 μM",possibly a slight reduction in HER2
same,effect in SKBr3 cells,HER2; up to 10 μM,no effect
same,Hsp70 induction,Hsp70; 100 μM,Hsp70 induction
same,PARP cleavage,cleaved PARP,minor PARP cleavage
same,cell viability,SKBr3 cells,cellular toxicity
same,antiproliferative effects against SKBr3 cells,[6],lacked antiproliferative effects
"C#CCCCn1cnc(N)c2nc(Sc3ccc(C)cc3C)nc1-2 [compound 4, 8-(2,4-Dimethylphenylthio)-3-(pent-4-ynyl)-3H-purin-6-amine]",IC50,Hsp90α,> 250 µM
CN(C)c1cc2c(cc1Sc1nc3c(N)nccc3n1CCNCC(C)(C)C)OCO2 [compound 22],lower affinity for Grp94 than for Hsp90α or Hsp90β,Grp94 [7],~ 6 fold
